# Experimental data reported in ChEMBL document CHEMBL1156133, “Losartan-antioxidant hybrids: novel molecules for the prevention of hypertension-induced cardiovascular damage” (J Med Chem, 2009).
# Activity calls are given as the source filed them. The rule behind the calls is not given here.
# Columns and labels:
# Rattus norvegicus [1] = experiment: Antihypertensive activity in Wistar rat assessed as change in blood urea level at 10 mg/kg/day, po measured after 8 weeks; type: functional
# Summary of the method: (§1)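 Two-month-old male Wistar rats given L-NAME in drinking water (20 mg/kg/day) for 8 weeks; from week 4, test treatments also in drinking water daily (12.00-18.00 h). Sacrificed under halothane anesthesia at 8 weeks; serum biochemical parameters measured by automatic analyzer. Mean ± SEM of 10 rats; nonparametric statistics.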
# Rattus norvegicus [2] = experiment: Antihypertensive activity in Wistar rat assessed as change in blood LDH level at 10 mg/kg/day, po measured after 8 weeks in presence of losartan; type: functional
# Rattus norvegicus [3] = experiment: Antihypertensive activity in Wistar rat assessed as change in blood AST level at 10 mg/kg/day, po measured after 8 weeks; type: functional
# Rattus norvegicus [4] = experiment: Antihypertensive activity in Wistar rat assessed as change in blood urea level at 10 mg/kg/day, po measured after 8 weeks in presence of losartan; type: functional; summary of the method: as §1
# Rattus norvegicus [5] = experiment: Antihypertensive activity in Wistar rat assessed as change in blood triglyceride level at 10 mg/kg/day, po measured after 8 weeks in presence of losartan; type: functional; summary of the method: as §1
# Rattus norvegicus [6] = experiment: Antihypertensive activity in Wistar rat assessed as change in blood glucose level at 10 mg/kg/day, po measured after 8 weeks; type: functional; summary of the method: as §1
# Rattus norvegicus [7] = experiment: Antihypertensive activity in Wistar rat assessed as change in blood creatinine level at 10 mg/kg/day, po measured after 8 weeks in presence of losartan; type: functional; summary of the method: as §1
# Rattus norvegicus [8] = experiment: Antihypertensive activity in Wistar rat assessed as change in blood protein level at 10 mg/kg/day, po measured after 8 weeks in presence of losartan; type: functional; summary of the method: as §1
# Rattus norvegicus [9] = experiment: Plasma concentration in po dosed Wistar rat assessed as EXP-3174 level after 4 weeks in presence of losartan; type: ADME, organism-based; conditions: in vivo, 672 h
# Summary of the method: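 Separate groups of Wistar rats dosed in drinking water for 4 weeks (n = 4-6 per group), then sacrificed and plasma analyzed by HPLC-MS/MS (triple quadrupole, electrospray), isocratic MeOH/water with 0.1% formic acid, 40 °C. Two plasma samples per animal; mean ± SEM.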
# Rattus norvegicus [10] = experiment: Antihypertensive activity in Wistar rat assessed as decrease in L-NAME-induced fibronectin content in vessel walls at 10 mg/kg/day, po for 4 weeks in presence of losartan; type: functional, organism-based
# Summary of the method: (§2)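 Male Wistar rats on L-NAME in drinking water (20 mg/kg/day) for 8 weeks, treatments in drinking water for the last 4 weeks. Thoracic aorta lysates run on SDS-PAGE and Western blotted for collagen type I, fibronectin or HNE-lysine, with β-tubulin as loading control; ECL detection, densitometry. Expressed as percent of basal; mean ± SEM of 10 experiments.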
# Rattus norvegicus [11] = experiment: Antihypertensive activity in Wistar rat assessed as change in blood Na+ level at 10 mg/kg/day, po measured after 8 weeks in presence of losartan; type: functional
# Rattus norvegicus [12] = experiment: Antihypertensive activity in Wistar rat assessed as change in blood cholesterol level at 10 mg/kg/day, po measured after 8 weeks in presence of losartan; type: functional
# Rattus norvegicus [13] = experiment: Antihypertensive activity in Wistar rat assessed as change in blood […] level at 10 mg/kg/day, po measured after 8 weeks in presence of losartan; type: functional
# Rattus norvegicus [14] = experiment: Antihypertensive activity in Wistar rat assessed as decrease in L-NAME-induced collagen 1 level in vessel walls at 10 mg/kg/day, po for 4 weeks in presence of losartan; type: functional, organism-based; summary of the method: as §2
# Rattus norvegicus [15] = experiment: Antihypertensive activity in Wistar rat assessed as change in blood […] level at 10 mg/kg/day, po measured after 8 weeks; type: functional
# Rattus norvegicus [16] = experiment: Antihypertensive activity in Wistar rat assessed as change in blood triglyceride level at 10 mg/kg/day, po measured after 8 weeks; type: functional; summary of the method: as §1
# Rattus norvegicus [17] = experiment: Antihypertensive activity in Wistar rat assessed as change in blood creatinine level at 10 mg/kg/day, po measured after 8 weeks; type: functional; summary of the method: as §1
# Rattus norvegicus [18] = experiment: Antihypertensive activity in Wistar rat assessed as change in blood Na+ level at 10 mg/kg/day, po measured after 8 weeks; type: functional
# Rattus norvegicus [19] = experiment: Antihypertensive activity in Wistar rat assessed as change in blood ALT level at 10 mg/kg/day, po measured after 8 weeks; type: functional
# Rattus norvegicus [20] = experiment: Antihypertensive activity in Wistar rat assessed as change in blood calcium level at 10 mg/kg/day, po measured after 8 weeks in presence of losartan; type: functional
# Rattus norvegicus [21] = experiment: Antihypertensive activity in Wistar rat assessed as decrease in L-NAME-induced HNE-lysine accumulation in vessel walls at 10 mg/kg/day, po for 4 weeks in presence of losartan; type: functional, organism-based; summary of the method: as §2
# Rattus norvegicus [22] = experiment: Antihypertensive activity in Wistar rat assessed as change in blood protein level at 10 mg/kg/day, po measured after 8 weeks; type: functional; summary of the method: as §1
# Rattus norvegicus [23] = experiment: Antihypertensive activity in Wistar rat assessed as change in blood AST level at 10 mg/kg/day, po measured after 8 weeks in presence of losartan; type: functional
# Rattus norvegicus [24] = experiment: Antihypertensive activity in Wistar rat assessed as change in blood ALT level at 10 mg/kg/day, po measured after 8 weeks in presence of losartan; type: functional
# Rattus norvegicus [25] = experiment: Antihypertensive activity in Wistar rat assessed as change in blood LDH level at 10 mg/kg/day, po measured after 8 weeks; type: functional
# Rattus norvegicus [26] = experiment: Antihypertensive activity in Wistar rat assessed as change in blood cholesterol level at 10 mg/kg/day, po measured after 8 weeks; type: functional
# Rattus norvegicus [27] = experiment: Antihypertensive activity in Wistar rat assessed as change in blood calcium level at 10 mg/kg/day, po measured after 8 weeks; type: functional
# Rattus norvegicus [28] = experiment: Antihypertensive activity in Wistar rat assessed as change in blood glucose level at 10 mg/kg/day, po measured after 8 weeks in presence of losartan; type: functional; summary of the method: as §1
structure (smiles),measurement,setting,value
O=C(O)CCc1ccc(O)c(O)c1 [DIHYDROCAFFEIC ACID],Activity,Rattus norvegicus [1],27 mg/dL
same,Activity,Rattus norvegicus [2],610 IU/L
same,Activity,Rattus norvegicus [3],77 IU/L
same,Activity,Rattus norvegicus [4],24 mg/dL
same,Activity,Rattus norvegicus [5],69 mg/dL
same,Activity,Rattus norvegicus [6],170 mg/dL
same,Activity,Rattus norvegicus [7],0.44 mg/dL
same,Activity,Rattus norvegicus [8],4 g/dL
same,concentration,Rattus norvegicus [9],19.4 nM
same,Activity,Rattus norvegicus [10],Active
same,Activity,Rattus norvegicus [11],148 mmol/L
same,Activity,Rattus norvegicus [12],54 mg/dL
same,Activity,Rattus norvegicus [13],4.2 mmol/L
same,Activity,Rattus norvegicus [14],Active
same,Activity,Rattus norvegicus [15],4.1 mmol/L
same,Activity,Rattus norvegicus [16],70 mg/dL
same,Activity,Rattus norvegicus [17],0.47 mg/dL
same,Activity,Rattus norvegicus [18],148 mmol/L
same,Activity,Rattus norvegicus [19],24 IU/L
same,Activity,Rattus norvegicus [20],8.5 mg/dL
same,Activity,Rattus norvegicus [21],Active
same,Activity,Rattus norvegicus [22],5.2 g/dL
same,Activity,Rattus norvegicus [23],93 IU/L
same,Activity,Rattus norvegicus [24],22 IU/L
same,Activity,Rattus norvegicus [25],591 IU/L
same,Activity,Rattus norvegicus [26],58 mg/dL
same,Activity,Rattus norvegicus [27],8.8 mg/dL
same,Activity,Rattus norvegicus [28],168 mg/dL
